Test results: ChEMBL document CHEMBL1130289, “Polyanion inhibitors of human immunodeficiency virus and other viruses. 5. Telomerized anionic surfactants derived from amino acids” (J Med Chem, 1997); call rule not given here

Columns and labels:
CEM-4 = assay: Cytotoxic concentration required to reduce the viability of uninfected cells by 50% after 5 days of incubation in the presence on CEM-4 cells.; format: functional; conditions: Homo sapiens, CEM-4, 120 h
In short: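 Uninfected CEM-4 cells were incubated with compound for 5 days. CC50 is the concentration that reduced viability by 50%. Values average at least two separate experiments.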

[1] = system: Human immunodeficiency virus 1; assay: Inhibitory concentration required to inhibit HIV-induced cytopathicity in CEM-4 cells by 50% based in the MTT assay; format: functional, organism-based; conditions: Human immunodeficiency virus 1, CEM-4
[2] = system: Human immunodeficiency virus 1; assay: Inhibitory concentration required to inhibit HIV-induced cytopathicity in CEM-4 cells by 50% based in the MTT assay; Not active; format: functional, organism-based
Vero = assay: Minimum cytotoxic concentration required to cause a microscopically detectable alteration of normal cell morphology in Vero cells; format: functional, Chlorocebus sabaeus
In short: (§1)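 Uninfected E6SM, HeLa or Vero cells were exposed to compound and examined by microscopy. MCC is the lowest concentration causing a detectable alteration of normal cell morphology.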

Human betaherpesvirus 5 [3] = assay: Concentration required to inhibit HCMV(Davis) induced cytopathicity in HEL cells by 50%; format: functional, organism-based; conditions: Human betaherpesvirus 5, HEL
In short: (§2)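 Virus was added to the cell monolayers in the presence of compound. Incubation continued until the viral cytopathic effect was scored. IC50 is the concentration that reduced virus-induced cytopathicity by 50%.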

[4] = system: Mammalian orthoreovirus 1; assay: Concentration required to inhibit reovirus-1 induced cytopathicity in Vero cells by 50%; format: functional, organism-based; conditions: Mammalian orthoreovirus 1, Vero; in short: as §2
Junin virus = assay: Concentration required to inhibit Junin induced cytopathicity in Vero cells by 50%; format: functional, organism-based; conditions: Mammarenavirus juninense
HeLa = assay: Minimum cytotoxic concentration required to cause a microscopically detectable alteration of normal cell morphology in HeLa cells; format: functional, Homo sapiens; in short: as §1
MT4 = assay: Concentration required to reduce the viability of mock-infected MT-4 cells by 50%; format: functional; conditions: Homo sapiens
In short: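 Mock-infected MT-4 cells were exposed to compound. CC50 is the concentration that reduced cell viability by 50%. Values are means of two separate experiments.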

[5] = system: Human immunodeficiency virus 2; assay: Concentration required to inhibit HIV-2 induced cytopathicity in MT-4 cells by 50%; format: functional, organism-based; conditions: Human immunodeficiency virus 2, MT4
In short: (§3)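 MT-4 cells were infected with HIV-1 (strain HTLV-IIIB/LAI) or HIV-2 (strain LAV-2 ROD) and exposed to compound. IC50 is the concentration that inhibited HIV-induced cytopathicity by 50%. Values are means of two separate experiments.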

Tacaribe virus = assay: Concentration required to inhibit Tacaribe induced cytopathicity in Vero cells by 50%; format: functional, cell-based; conditions: Mammarenavirus tacaribeense
Semliki Forest virus = assay: Concentration required to inhibit forest induced cytopathicity in Vero cells by 50%; format: functional, organism-based; in short: as §2
Vaccinia virus = assay: Concentration required to inhibit Vaccinia induced cytopathicity in E6SM cells by 50%; format: functional, organism-based; conditions: Orthopoxvirus vaccinia
[6] = system: Human immunodeficiency virus 1; assay: Concentration required to inhibit HIV-1 induced cytopathicity in MT-4 cells by 50%; format: functional, organism-based; conditions: Human immunodeficiency virus 1, MT4; in short: as §3
[7] = system: Vesicular stomatitis virus; assay: Concentration required to inhibit vesicular stomatitis induced cytopathicity in E6SM cells by 50%; format: functional, organism-based
Coxsackievirus = assay: Concentration required to inhibit Coxsackie induced cytopathicity in HeLa cells by 50%; format: functional, organism-based; in short: as §2
Human alphaherpesvirus 1 [8] = assay: Concentration required to inhibit HSV-1 TK-(B2006) induced cytopathicity in E6SM cells by 50%; conditions: Human alphaherpesvirus 1, E6SM
Human respirovirus 3 = assay: Concentration required to inhibit parainfluenza-3 induced cytopathicity in Vero cells by 50%; format: functional, organism-based; conditions: Human respirovirus 3, Vero; in short: as §2
[9] = system: Human immunodeficiency virus 1; assay: Concentration required to inhibit by 50% syncytium formation between MOLT-4 cells and HIV-1(IIIB); format: functional, organism-based; conditions: Human immunodeficiency virus 1, MOLT-4
In short: (§4)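 Uninfected MOLT-4 cells were co-cultured with HUT-78 cells chronically infected with HIV-1 (IIIB) or HIV-2 (ROD), in the presence of compound. The end point was syncytium formation, and IC50 is the concentration giving 50% inhibition. Values are means of two separate experiments.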

HEL = assay: Minimum cytotoxic concentration required to cause a microscopically detectable alteration of normal cell morphology in HEL cells; format: functional, Homo sapiens
Sindbis virus = assay: Concentration required to inhibit Sindbis induced cytopathicity in Vero cells by 50%; format: functional, organism-based; in short: as §2
[10] = system: Human immunodeficiency virus 2; assay: Concentration required to inhibit by 50% syncytium formation between MOLT-4 cells and HIV-2 (ROD) infected HUT-78 cells; format: functional, organism-based; conditions: Human immunodeficiency virus 2, MOLT-4; in short: as §4
Human alphaherpesvirus 2 = assay: Concentration required to inhibit HSV-2(G) induced cytopathicity in E6SM cells by 50%; conditions: Human alphaherpesvirus 2, E6SM
Human alphaherpesvirus 1 [11] = assay: Concentration required to inhibit HSV-1(KOS) induced cytopathicity in E6SM cells by 50%; conditions: Human alphaherpesvirus 1, E6SM
Poliovirus 1 = assay: Concentration required to inhibit Polio-1 induced cytopathicity in HeLa cells by 50%; format: functional, organism-based; conditions: Enterovirus C
Human betaherpesvirus 5 [12] = assay: Concentration required to inhibit HCMV(AD169) induced cytopathicity in HEL cells by 50%; format: functional, organism-based; conditions: Human betaherpesvirus 5, HEL; in short: as §2
E6SM = assay: Minimum cytotoxic concentration required to cause a microscopically detectable alteration of normal cell morphology in E6SM cells; format: functional, Homo sapiens; in short: as §1

## CCCCCCCCCCCCSCCCCCCCCCCCCCCCCCCCCCCCCCCCCCCC(=O)N(CC)CCCCCCCCCCC(=O)NCC(=O)[O-].[Na+]
CEM-4
  CC50: 80 µg/mL
[1]
  IC50: 4 µg/mL

## CCCCCCCCCCCCSCCCCCCCCCCCCCCCCC(=O)N(CC)CCCCCCCCCCC(=O)NCCC(=O)[O-].[Na+]
CEM-4
  CC50: > 100 µg/mL
[2]
  IC50: Not Active

## CCCCCCCCCCCCSCCCCCCC(=O)N(CC)CCCCCCCCCCC(=O)NC(CCC(=O)[O-])C(=O)O.[Na+] (centres undefined)
CEM-4
  CC50: > 100 µg/mL
[1]
  IC50: 21 µg/mL

## CCCCCCCCCCCCSCCCCCCC(=O)N(CC)CCCCCCCCCCC(=O)NCC(=O)[O-].[Na+]
CEM-4
  CC50: 50 µg/mL
[2]
  IC50: Not Active

## CCCCCCCCCCCCSCCCCCCCCCCCCCCCCCCCCCCCCCCCCC(=O)NCCCCCCCCCCC(=O)NCC(=O)[O-].[Na+]
CEM-4
  CC50: > 300 µg/mL
[1]
  IC50: 194 µg/mL

## CCCCCCCCCCCCSCCCCCCCCCCCCCCCCCCCCCCCCCCCCCCC(=O)NCCCCCCCCCCC(=O)NC(CCC(=O)[O-])C(=O)O.[Na+] (centres undefined)
CEM-4
  CC50: > 100 µg/mL
[1]
  IC50: 15 µg/mL

## CCCCCCCCCCCCSCCCCCCCCCCC(=O)NCCCCCCCCCCC(=O)NC(CCC(=O)[O-])C(=O)O.[Na+] (centres undefined)
CEM-4
  CC50: > 100 µg/mL
[1]
  IC50: 11 µg/mL

## CCCCCCCCCCCCSCCCCCCCCCCCCCCCCCCCCCCCCCCCCCCCCCCCCCCCCCCCCCCCCCCCCCCCCCCCCCCCCCCCCCCCCCCCCCCCCC(=O)N(CC)CCCCCCCCCCC(=O)[O-].[Na+]
CEM-4
  CC50: 30 µg/mL
[1]
  IC50: 5 µg/mL

## CCCCCCCCCCCCSCCCCCCCCCCCCCCC(=O)NCCCCCCCCCCC(=O)NC(CCC(=O)[O-])C(=O)O.[Na+] (centres undefined)
CEM-4
  CC50: > 100 µg/mL
[1]
  IC50: 12 µg/mL

## CCCCCCCCCCCCSCCCCCCCCCCCCCCCCCCCCCCCCCCCCCCCCCCC(=O)N(CC)CCCCCCCCCCC(=O)NC(CCC(=O)[O-])C(=O)O.[Na+] (centres undefined)
CEM-4
  CC50: > 300 µg/mL
[1]
  IC50: 25 µg/mL

## CCCCCCCCCCCCSCCCCCCCCCCC(=O)N(CC)CCCCCCCCCCC(=O)NCCC(=O)[O-].[Na+]
Vero
  MMC: >200 µg/mL
Human betaherpesvirus 5 [3]
  IC50: 20 µg/mL
[4]
  IC50: > 200 µg/mL
Junin virus
  IC50: > 50 µg/mL
HeLa
  MMC: >200 µg/mL
MT4
  CC50: > 250 µg/mL
[5]
  IC50: 30 µg/mL
CEM-4
  CC50: 50 µg/mL
Tacaribe virus
  IC50: > 50 µg/mL
Semliki Forest virus
  IC50: > 200 µg/mL
Vaccinia virus
  IC50: > 200 µg/mL
[2]
  IC50: Not Active
[6]
  IC50: 13 µg/mL
[7]
  IC50: > 200 µg/mL
Coxsackievirus
  IC50: > 200 µg/mL
Human alphaherpesvirus 1 [8]
  IC50: 150 µg/mL
Human respirovirus 3
  IC50: > 200 µg/mL
[9]
  IC50: 30 µg/mL
HEL
  MMC: >50 µg/mL
Sindbis virus
  IC50: > 200 µg/mL
[10]
  IC50: 30 µg/mL
Human alphaherpesvirus 2
  IC50: 20 µg/mL
Human alphaherpesvirus 1 [11]
  IC50: 70 µg/mL
Poliovirus 1
  IC50: > 200 µg/mL
Human betaherpesvirus 5 [12]
  IC50: 50 µg/mL

## CCCCCCCCCCCCSCCCCCCCCCCCCCCCCCCCCC(=O)N(CC)CCCCCCCCCCC(=O)NC(CCC(=O)[O-])C(=O)O.[Na+] (centres undefined)
CEM-4
  CC50: > 300 µg/mL
[1]
  IC50: 46 µg/mL

## CCCCCCCCCCCCSCCCCCCCCCCCCCCCCC(=O)NCCCCCCCCCCC(=O)NCCC(=O)[O-].[Na+]
CEM-4
  CC50: > 100 µg/mL
[2]
  IC50: Not Active

## CCCCCCCCCCCCSCCCCCCCCCCCCCCCCCCCCCCC(=O)NCCCCCCCCCCC(=O)[O-].[Na+]
Human betaherpesvirus 5 [3]
  IC50: > 50 µg/mL
[4]
  IC50: > 100 µg/mL
Junin virus
  IC50: > 50 µg/mL
HeLa
  MMC: >200 µg/mL
MT4
  CC50: > 250 µg/mL
[5]
  IC50: 69 µg/mL
CEM-4
  CC50: 99 µg/mL
Tacaribe virus
  IC50: > 50 µg/mL
Semliki Forest virus
  IC50: > 100 µg/mL
Vaccinia virus
  IC50: > 100 µg/mL
[2]
  IC50: Not Active
[6]
  IC50: 55 µg/mL
E6SM
  MMC: >200 µg/mL
[7]
  IC50: > 100 µg/mL
Coxsackievirus
  IC50: > 200 µg/mL
Human alphaherpesvirus 1 [8]
  IC50: > 100 µg/mL
Human respirovirus 3
  IC50: > 100 µg/mL
[9]
  IC50: 150 µg/mL
HEL
  MMC: >50 µg/mL
Sindbis virus
  IC50: > 100 µg/mL
[10]
  IC50: 150 µg/mL
Human alphaherpesvirus 2
  IC50: > 100 µg/mL
Human alphaherpesvirus 1 [11]
  IC50: > 100 µg/mL
Poliovirus 1
  IC50: > 200 µg/mL
Human betaherpesvirus 5 [12]
  IC50: > 50 µg/mL
